Assay results pooled from the literature.
Effect on: enzyme activity
Action: inhibitor
MAP3K11: Mitogen-activated protein kinase kinase kinase 11 (MAP3K11, Homo sapiens, UniProt Q16584)
HIPK1: Homeodomain-interacting protein kinase 1 (HIPK1, Homo sapiens, UniProt Q86Z02)
MAP3K1: Mitogen-activated protein kinase kinase kinase 1 (MAP3K1, Homo sapiens, UniProt Q13233)

SMILES | target | assay | conditions | remaining activity [%]
Cc1nn(CC(F)(F)F)cc1Nc1ncc(C2CC2)c(NCc2ccc(S(N)(=O)=O)cc2)n1 | MAP3K11 | radiometric | 1 µM | 89
CC(C)(O)[C@H]1CC[C@H](Nc2ccc3ncc(-c4cccc(C(F)(F)F)c4)n3n2)CC1 | cAMP-dependent protein kinase catalytic subunit gamma (PRKACG, Homo sapiens, UniProt P22612) | – | 1 µM | 98.6
O=C(O)c1ccc2c(c1)nc(Nc1ccc3ccccc3c1)c1ccncc12 | HIPK1 | radiometric | 1 µM | 13
COc1cc(Nc2cnc(C#N)c(O[C@H](C)CN(C)C)n2)ncc1-c1cnn(C)c1 | MAP3K1 | radiometric | 10 µM | 99
COc1cccc(CCNc2nc3cc(C(=O)O)ccc3c3cnccc23)c1 | HIPK1 | radiometric | 1 µM | 16
O=C(NCCCNc1nc(Nc2cccc(CN3CCOCC3)c2)ncc1C1CC1)C1CCC1 | MAP3K11 | radiometric | 1 µM | 38
FC(F)c1nc2ccccc2n1-c1nc(N2CCOCC2)nc(N2CCOCC2)n1 | MAP3K1 | – | 10 µM | 92
O=C(NCCCNc1ccnc(Nc2cccc(NC(=O)N3CCCC3)c2)n1)C1CCC1 | MAP3K11 | radiometric | 1 µM | 86
CCCOc1ccc(OC)c(F)c1C(=O)c1ccc(C(=O)N[C@@H]2CNC[C@H]2NC(=O)c2ccc3[nH]ncc3c2)cc1 | Mitogen-activated protein kinase 1 (Mapk1, Mus musculus, UniProt P63085) | – | 10 µM | 100
Cc1cnc(NC2CCOCC2)nc1-n1cnc(C(=O)NC(CN)c2cc(F)cc(Cl)c2)c1 (centres unmarked) | Hepatocyte growth factor receptor (MET, Homo sapiens, UniProt P08581, M1250T) | radiometric | 1 µM | 100
Cc1ccc(C(=O)Nc2ccc(CN3CCN(C)CC3)c(C(F)(F)F)c2)cc1C#Cc1cnc2cccnn12 | Serine/threonine-protein kinase 36 (STK36, Homo sapiens, UniProt Q9NRP7) | – | 23.5 nM | 100
